Legend:
HT-29 = experiment: Growth inhibition of human HT-29 cells after 72 hrs by CellTiter-Glo reagent based assay; type: functional; details: HT-29, 72 h
Procedure, shortened: (§1)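 Cancer cell lines (PC3 prostate, HT29 colorectal carcinoma, MDA-MB-231 breast) were screened by quantitative high-throughput screening in whole cells, and CC50 values were derived.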

PC-3 = experiment: Growth inhibition of human PC3 cells after 72 hrs by CellTiter-Glo reagent based assay; type: functional; details: PC-3, 72 h; procedure, shortened: as §1
MDA-MB-231 = experiment: Growth inhibition of human MDA-MB-231 cells after 72 hrs by CellTiter-Glo reagent based assay; type: functional; details: MDA-MB-231, 72 h; procedure, shortened: as §1
[1] = Growth inhibition of mouse CPC300 cells after 72 hrs by CellTiter-Glo reagent based assay; type: functional, cell-based
[2] = Growth inhibition of human NALM16 cells after 72 hrs by CellTiter-Glo reagent based assay; type: functional, cell-based
Raji = experiment: Growth inhibition of human Raji cells after 72 hrs by CellTiter-Glo reagent based assay; type: functional, cell-based
Jurkat E6.1 = experiment: Growth inhibition of human Jurkat E6-1 cells after 72 hrs by CellTiter-Glo reagent based assay; type: functional, cell-based; details: jurkat e6.1
REH = experiment: Growth inhibition of human REH cells after 72 hrs by CellTiter-Glo reagent based assay; type: functional, cell-based
697 = experiment: Growth inhibition of human 697 cells after 72 hrs by CellTiter-Glo reagent based assay; type: functional, cell-based; details: 697
BJ = experiment: Growth inhibition of human BJ cells after 72 hrs by CellTiter-Glo reagent based assay; type: cell-based
Procedure, shortened: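 Normal human foreskin fibroblast (BJ) counter-screen for cytotoxicity, with drug tested at 10 μM.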

[3] = Homo sapiens, NALM16, 72 h, read-out: EC50

Row | Compound | CC50 (HT-29) [µM] | CC50 (PC-3) [µM] | CC50 (MDA-MB-231) [µM] | EC50 ([1]; cpc300) | EC50 ([2]; nalm16) | EC50 (Raji; raji) | EC50 (Jurkat E6.1) | EC50 (REH; reh) | EC50 697 | EC50 (BJ) [µM] | EC50 (REH; Homo sapiens, REH, 72 h, read-out: EC50) [µM] | EC50 [2, 3] [µM] | EC50 (Raji; Homo sapiens, Raji, 72 h, read-out: EC50) [µM] | EC50 ([1]; Mus musculus, CPC300, 72 h, read-out: EC50) [µM]
1 | CSc1ccc(/C=C2/C(C)=C(CC(=O)NCCN(C)C)c3cc(F)ccc32)cc1 | 0.65 | 3.12 | 2.67 | Not Active | Not Active | Not Active | Not Active | Not Active | Not Active | > 7.57 |  |  |  | 
2 | COc1cc(/C=C2/C(C)=C(CC(=O)N3CCN(c4ccncc4)CC3)c3cc(F)ccc32)cc(OC)c1OC | 2.79 | 5.45 | 6.5 | Not Active | Not Active | Not Active | Not Active |  | Not Active | > 7.57 | 27 |  |  | 
3 | CSc1ccc(/C=C2/C(C)=C(CC(=O)N(C)CCN(C)C)c3cc(F)ccc32)cc1 | 1.83 | 5.63 | 3.98 | Not Active |  |  | Not Active | Not Active | Not Active | > 7.57 |  | 0.071 | 0.83 | 
4 | CC1=C(CC(=O)NCCCN(C)C)c2cc(F)ccc2/C1=C\c1nc2ccccc2s1 | 1.05 | 3.25 | 1.93 |  |  | Not Active | Not Active | Not Active | Not Active | > 7.57 |  | 0.35 |  | 65
